Test results as given in ChEMBL document CHEMBL1129260, “Evaluation of the stability and animal biodistribution of gadolinium (III) benzylamine-derivatized diethylenetriaminepentaacetic acid” (J Med Chem, 1996).

Key:
Rattus norvegicus [1] = species: Rattus norvegicus; experiment: Biodistribution of Gd-LDTA (conjugated with mannose BSA) protein using [111In]- in mature female Sprague-Dawley rat liver after injecting for 48 hour.; type: ADME, organism-based; settings: in vivo
Rattus norvegicus [2] = species: Rattus norvegicus; experiment: Biodistribution of In-LDTA (conjugated with mannoseBSA) protein using [111In]- in mature female Sprague-Dawley rat liver after injecting for 4 hour.; type: ADME, organism-based; settings: in vivo
Summary of the method: (§1)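 SCN-LDTPA was coupled (pH 9 bicine, 24 h, RT) to BSA, mannosylated BSA or galactosylated BSA and FPLC-purified. The conjugate (400 μg) was labeled with 340 μCi 111In acetate at pH 5.5 for 45 min and gel-filtered. Mature female Sprague-Dawley rats received 19 μg of conjugate; four rats per time point. Blood, liver, bone, kidney and colon were taken and reported as %ID/organ.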

Rattus norvegicus [3] = species: Rattus norvegicus; experiment: Biodistribution of In-LDTA (conjugated with BSA)protein using [111In]- in mature female Sprague-Dawley rat colon after injecting for 24 hour.; type: ADME, organism-based; settings: in vivo; summary of the method: as §1
[4] = Gadolinium(III) stability constants (log K value) for the compound polyamino carboxylate derivative; type: physicochemical; settings: 0.1 M KCl
Summary of the method: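 Potentiometric titration under argon at 25.00(5) °C in 0.100 M KCl, meter calibrated to read -log [H+] with dilute standard HCl. LDTPA with an equimolar amount of GdCl3 titrated with CO2-free 0.0999 M KOH, added in 0.100 mL aliquots, up to pH 11. Ligand protonation constants came from a parallel titration without metal. Constants were computed from the titration data.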

Rattus norvegicus [5] = species: Rattus norvegicus; experiment: Biodistribution of In-LDTA (conjugated with BSA) protein using [111In]- in mature female Sprague-Dawley rat colon after injecting for 1 hour.; type: ADME, organism-based; settings: in vivo; summary of the method: as §1
Rattus norvegicus [6] = species: Rattus norvegicus; experiment: Biodistribution of In-LDTA (conjugated with mannoseBSA)protein using [111In]- in mature female Sprague-Dawley rat blood after injecting for 24 hour.; type: ADME, organism-based; settings: in vivo; summary of the method: as §1
Rattus norvegicus [7] = species: Rattus norvegicus; experiment: Biodistribution of In-LDTA (conjugated with BSA) protein using [111In]- in mature female Sprague-Dawley rat blood after injecting for 24 hour.; type: ADME, organism-based; settings: in vivo; summary of the method: as §1
Rattus norvegicus [8] = species: Rattus norvegicus; experiment: Biodistribution of In-LDTA (conjugated with galactose BSA)protein using [111In]- in mature female Sprague-Dawley rat kidney after injecting for 1 hour.; type: ADME, organism-based; settings: in vivo; summary of the method: as §1
Rattus norvegicus [9] = species: Rattus norvegicus; experiment: Biodistribution of Gd-LDTA (conjugated with mannose BSA) protein using [111In]- in mature female Sprague-Dawley rat colon after injecting for 4 hour.; type: ADME, organism-based; settings: in vivo
Summary of the method: (§2)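 Conjugate of SCN-LDTPA with BSA, mannosylated BSA or galactosylated BSA (10 equiv chelate, pH 9 bicine, RT 24 h; FPLC-purified) was labelled with 340 μCi 111In acetate at pH 5.5 for 45 min. It was then gel-filtered (Biospin-6) and checked for purity by FPLC. Mature female Sprague-Dawley rats received 19 μg of conjugate. Four rats per time point (1, 4, 24, 48 h) were killed; blood, liver, bone, kidney and colon were taken and %ID/organ was calculated.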

Rattus norvegicus [10] = species: Rattus norvegicus; experiment: Biodistribution of Gd-DTA (conjugated with BSA)protein using [111In]- in mature female Sprague-Dawley rat bone after injecting for 4 hour.; type: ADME, organism-based, Bone element; settings: in vivo; summary of the method: as §2
Rattus norvegicus [11] = species: Rattus norvegicus; experiment: Biodistribution of Gd-LDTA (conjugated with mannose BSA) protein using [111In]- in mature female Sprague-Dawley rat bone marrow after injecting for 48 hour.; type: ADME, organism-based; settings: in vivo
Rattus norvegicus [12] = species: Rattus norvegicus; experiment: Biodistribution of Gd-DTA (conjugated with BSA)protein using [111In]- in mature female Sprague-Dawley rat liver after injecting for 48 hour.; type: ADME, organism-based; settings: in vivo; summary of the method: as §2
Rattus norvegicus [13] = species: Rattus norvegicus; experiment: Biodistribution of Gd-LDTA (conjugated with mannose BSA) protein using [111In]- in mature female Sprague-Dawley rat colon after injecting for 24 hour.; type: ADME, organism-based; settings: in vivo; summary of the method: as §2
Rattus norvegicus [14] = species: Rattus norvegicus; experiment: Biodistribution of In-LDTA (conjugated with galactose BSA)protein using [111In]- in mature female Sprague-Dawley rat bone after injecting for 48 hour.; type: ADME, organism-based, Bone element; settings: in vivo; summary of the method: as §1
Rattus norvegicus [15] = species: Rattus norvegicus; experiment: Biodistribution of Gd-LDTA (conjugated with mannose BSA) protein using [111In]- in mature female Sprague-Dawley rat bone after injecting for 1 hour.; type: ADME, organism-based, Bone element; settings: in vivo; summary of the method: as §2
Rattus norvegicus [16] = species: Rattus norvegicus; experiment: Biodistribution of In-LDTA (conjugated with BSA) protein using [111In]- in mature female Sprague-Dawley rat blood after injecting for 4 hour.; type: ADME, organism-based; settings: in vivo; summary of the method: as §1
Rattus norvegicus [17] = species: Rattus norvegicus; experiment: Biodistribution of In-LDTA (conjugated with BSA) protein using [111In]- in mature female Sprague-Dawley rat blood after injecting for 48 hour.; type: ADME, organism-based; settings: in vivo; summary of the method: as §1
Rattus norvegicus [18] = species: Rattus norvegicus; experiment: Biodistribution of In-LDTA (conjugated with galactose BSA)protein using [111In]- in mature female Sprague-Dawley rat kidney after injecting for 24 hour.; type: ADME, organism-based; settings: in vivo; summary of the method: as §1
Rattus norvegicus [19] = species: Rattus norvegicus; experiment: Biodistribution of Gd-LDTA (conjugated with galactose BSA) protein using [111In]- in mature female Sprague-Dawley rat liver after injecting for 1 hour.; type: ADME, organism-based; settings: in vivo; summary of the method: as §2
Rattus norvegicus [20] = species: Rattus norvegicus; experiment: Biodistribution of Gd-LDTA (conjugated with galactose BSA) protein using [111In]- in mature female Sprague-Dawley rat liver after injecting for 4 hour.; type: ADME, organism-based; settings: in vivo; summary of the method: as §2
Rattus norvegicus [21] = species: Rattus norvegicus; experiment: Biodistribution of Gd-LDTA (conjugated with mannose BSA) protein using [111In]- in mature female Sprague-Dawley rat kidney after injecting for 4 hour.; type: ADME, organism-based; settings: in vivo
Rattus norvegicus [22] = species: Rattus norvegicus; experiment: Biodistribution of Gd-LDTA (conjugated with galactose BSA) protein using [111In]- in mature female Sprague-Dawley rat kidney after injecting for 24 hour.; type: ADME, organism-based; settings: in vivo; summary of the method: as §2
Rattus norvegicus [23] = species: Rattus norvegicus; experiment: Biodistribution of In-LDTA (conjugated with galactose BSA)protein using [111In]- in mature female Sprague-Dawley rat bone after injecting for 1 hour.; type: ADME, organism-based, Bone element; settings: in vivo; summary of the method: as §1
Rattus norvegicus [24] = species: Rattus norvegicus; experiment: Biodistribution of In-LDTA (conjugated with BSA) protein using [111In]- in mature female Sprague-Dawley rat liver after injecting for 4 hour.; type: ADME, organism-based; settings: in vivo; summary of the method: as §1
Rattus norvegicus [25] = species: Rattus norvegicus; experiment: Biodistribution of Gd-LDTA (conjugated with galactose BSA) protein using [111In]- in mature female Sprague-Dawley rat bone marrow after injecting for 4 hour.; type: ADME, organism-based; settings: in vivo
Rattus norvegicus [26] = species: Rattus norvegicus; experiment: Biodistribution of Gd-LDTA (conjugated with mannose BSA) protein using [111In]- in mature female Sprague-Dawley rat colon after injecting for 96 hour.; type: ADME, organism-based; settings: in vivo
Rattus norvegicus [27] = species: Rattus norvegicus; experiment: Biodistribution of In-LDTA (conjugated with mannoseBSA) protein using [111In]- in mature female Sprague-Dawley rat colon after injecting for 24 hour.; type: ADME, organism-based; settings: in vivo; summary of the method: as §1
Rattus norvegicus [28] = species: Rattus norvegicus; experiment: Biodistribution of In-LDTA (conjugated with BSA) protein using [111In]- in mature female Sprague-Dawley rat bone after injecting for 48 hour.; type: ADME, organism-based, Bone element; settings: in vivo; summary of the method: as §1
Rattus norvegicus [29] = species: Rattus norvegicus; experiment: Biodistribution of Gd-DTA (conjugated with BSA) protein using [111In]- in mature female Sprague-Dawley rat colon after injecting for 48 hour.; type: ADME, organism-based; settings: in vivo; summary of the method: as §2
Rattus norvegicus [30] = species: Rattus norvegicus; experiment: Biodistribution of In-LDTA (conjugated with galactose BSA)protein using [111In]- in mature female Sprague-Dawley rat kidney after injecting for 4 hour.; type: ADME, organism-based; settings: in vivo; summary of the method: as §1

Q: With `Nc1ccc(CC(C(=O)O)N(CCN(CC(=O)O)CC(=O)O)CCN(CC(=O)O)CC(=O)O)cc1` (stereo not given) as the compound, how does the ID/organ (Rattus norvegicus [1]) read?
A: 35%

Q: What about the ID/organ (Rattus norvegicus [2]) of the same compound?
A: 87.6%

Q: What about the ID/organ (Rattus norvegicus [3]) of the same compound?
A: 9.4%

Q: And the “Log K” value [4]?
A: 22

Q: What about the ID/organ (Rattus norvegicus [5]) of the same compound?
A: 0.86%

Q: And the ID/organ (Rattus norvegicus [6])?
A: 0.129%

Q: What about the ID/organ (Rattus norvegicus [7]) of the same compound?
A: 10.8%

Q: And the ID/organ (Rattus norvegicus [8])?
A: 0.0446%

Q: And the ID/organ (Rattus norvegicus [9])?
A: 0.327%

Q: And the ID/organ (Rattus norvegicus [10])?
A: 22.3%

Q: And the ID/organ (Rattus norvegicus [11])?
A: 1.77%

Q: What about the ID/organ (Rattus norvegicus [12]) of the same compound?
A: 17.4%

Q: And the ID/organ (Rattus norvegicus [13])?
A: 0.403%

Q: And the ID/organ (Rattus norvegicus [14])?
A: 0.29%

Q: And the ID/organ (Rattus norvegicus [15])?
A: 15.6%

Q: And the ID/organ (Rattus norvegicus [16])?
A: 53.8%

Q: What about the ID/organ (Rattus norvegicus [17]) of the same compound?
A: 3.33%

Q: What about the ID/organ (Rattus norvegicus [18]) of the same compound?
A: 0.112%

Q: And the ID/organ (Rattus norvegicus [19])?
A: 91.3%

Q: And the ID/organ (Rattus norvegicus [20])?
A: 86.1%

Q: And the ID/organ (Rattus norvegicus [21])?
A: 0.542%

Q: And the ID/organ (Rattus norvegicus [22])?
A: 0.14%

Q: And the ID/organ (Rattus norvegicus [23])?
A: 0.227%

Q: And the ID/organ (Rattus norvegicus [24])?
A: 17%

Q: And the ID/organ (Rattus norvegicus [25])?
A: 0.109%

Q: What about the ID/organ (Rattus norvegicus [26]) of the same compound?
A: 0.241%

Q: And the ID/organ (Rattus norvegicus [27])?
A: 0.732%

Q: What about the ID/organ (Rattus norvegicus [28]) of the same compound?
A: 25.9%

Q: What about the ID/organ (Rattus norvegicus [29]) of the same compound?
A: 2.37%

Q: And the ID/organ (Rattus norvegicus [30])?
A: 0.0688%
